This is a sample that favours compounds with a hit; in the whole collection about 3.2% have one here.
MEKK2 mut-MEK5 = signal of MEK5 binding to mutant human MEKK2 PB1 domain. bead flow cytometry, Alexa488-MEK5 binding to MEKK2 mutant. hit rate 0.35% among 290,000. percent response, % at 10 µM; in the data active = percent response above about 24%, passing the limit was not always enough
Apaf1 inhib = blocks human Apaf-1 apoptosome activity; O14727; reconstituted apoptosome caspase-3 activity, DEVD-Rh110 fluorescence; inhibition, % at 20 µM; hit rate 0.71% among 330,000; active = inhibition of at least 40% at 20 µM
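Material: reconstituted apoptosome with Apaf-1, cytochrome c, caspase-9, procaspase-3, dATP / Buffer or medium: pH 7.5 Hepes buffer with CHAPS, BSA, DTT / Also added: cytochrome c with DEVD-Rh110 / Schedule: compound with Apaf-1, dATP, procaspase-3 30 min, then 50 min reaction, room temperature / Technique: rhodamine 110 fluorescence at Ex 480/Em 540 nm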
MEKK3 PB1 HTS = raises or lowers MEK5 binding to the human MEKK3 PB1 domain; binding response (% of control), % at 10 µM; hit rate 1.4% among 290,000; AID 1529; Q99759; bead-based flow cytometry, Alexa488-MEK5 binding to MEKK3; actives lie on both sides; 0 = blocked by unlabeled MEK5, 100 = vehicle;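 active = binding response more than 3 SD above or below the average of its plate-row segment, actives on both sides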;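 note: Alexa488 bead fluorescence after subtracting the streptavidin-only scavenger bead signal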
Target sequence (Q99759 whole entry, looked up, the tested form may be a part): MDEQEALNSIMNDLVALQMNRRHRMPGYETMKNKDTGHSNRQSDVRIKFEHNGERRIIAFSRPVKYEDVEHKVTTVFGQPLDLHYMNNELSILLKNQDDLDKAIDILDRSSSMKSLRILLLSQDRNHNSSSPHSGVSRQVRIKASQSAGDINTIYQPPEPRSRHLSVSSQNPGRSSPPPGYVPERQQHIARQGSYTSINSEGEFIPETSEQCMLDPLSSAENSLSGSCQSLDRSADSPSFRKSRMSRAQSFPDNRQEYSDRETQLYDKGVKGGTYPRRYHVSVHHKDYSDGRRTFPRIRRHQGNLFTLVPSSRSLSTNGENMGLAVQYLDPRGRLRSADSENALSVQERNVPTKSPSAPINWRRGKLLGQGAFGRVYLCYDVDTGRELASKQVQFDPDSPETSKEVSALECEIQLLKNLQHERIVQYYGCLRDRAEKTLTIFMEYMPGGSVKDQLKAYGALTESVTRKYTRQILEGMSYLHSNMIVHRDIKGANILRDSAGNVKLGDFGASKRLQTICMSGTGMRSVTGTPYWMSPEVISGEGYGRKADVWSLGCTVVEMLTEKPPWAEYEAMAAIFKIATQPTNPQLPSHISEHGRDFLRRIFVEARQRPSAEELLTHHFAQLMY
UBC13 inh = human UBC13 polyubiquitination inhibition; UBC13 polyubiquitin chain formation, TR-FRET; hit rate 0.47% among 330,000; inhibition, % at 20 µM; in the data active = inhibition above about 45%, passing the limit was not always enough
MEKK2 WT-MEK5 = raises or lowers MEK5 binding to wildtype human MEKK2 PB1 domain; hit rate 1.1% among 290,000; bead flow cytometry, Alexa488-MEK5 binding to MEKK2 WT; actives lie on both sides; Q9Y2U5; binding response (% of control), % at 10 µM; in the data active = binding response below about 67% or above about 130%
Pemphigus Ab inh = blocks pemphigus antibody binding to human desmoglein-3 | DSG3-coupled beads, scFv-anti-DSG3-GFP binding, flow cytometry; hits give low values | hit rate 0.48% among 310,000 | AID 588358 | P32926 | binding (percent of control), % at 10 µM;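 active = binding more than 3 SD below its plate's average and above zero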;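 note: hits lower antibody fragment binding to DSG3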
MEKK2wt confirm = raises or lowers MEK5 binding to wildtype human MEKK2, retest; binding response (% of control), % at 10 µM; bead flow cytometry, Alexa488-MEK5 binding to MEKK2 WT; actives lie on both sides; shares compounds with MEKK3 PB1 HTS; hit rate 2.4% among 5,900; in the data active = binding response below about 16% or above about 210%; inactive = in between
MEKK2mut confirm = signal of MEK5 binding to mutant human MEKK2, retest | bead flow cytometry, Alexa488-MEK5 binding to MEKK2 mutant | shares compounds with MEKK3 PB1 HTS | AID 1893 | hit rate 2% among 5,900 | percent response, % at 10 µM; in the data active = percent response mostly above about 71%, no sharp cut-off; inactive = mostly below about 38%;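 note: higher means compound restores mutant binding toward wildtype level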
MEKK3-MEK5 inh = MEKK3-MEK5 PB1 inhibition, single concentration confirmation | hit rate 1.8% among 5,900 | shares compounds with MEKK3 PB1 HTS | bead flow cytometry, Alexa488-MEK5 binding to MEKK3; hits give low values | binding response (% of control), % at 10 µM;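 active = binding response below 72% of control, or above a set upper limit, though filed actives all read lower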;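 note: lower values mean stronger disruption of MEK5 binding to MEKK3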
A number is an active result; - = inactive; . = no result given; [ ] = another dose, or the depositor's remark.

SMILES | MEKK2 mut-MEK5 | Apaf1 inhib | MEKK3 PB1 HTS | UBC13 inh | MEKK2 WT-MEK5 | Pemphigus Ab inh | MEKK2wt confirm | MEKK2mut confirm | MEKK3-MEK5 inh
Cc1ccc(Cl)cc1N(CC(=O)NC(C)c1ccccc1)S(C)(=O)=O (stereo unspecified) | - | - | - | - | - | - | . | . | .
CCc1[nH]nc2c1C(Cc1ccccc1)C(C#N)=C(N)O2 (stereo unspecified) | - | - | - | - | - | . | . | . | .
C#CCOCCOCCOCCNc1nc(N2CCN(C(=O)[C@H]([C@@H](C)CC)n3cc([C@@H](N)Cc4ccc(O)cc4)nn3)CC2)nc(N2CCN(C(=O)[C@H](Cc3cc4ccccc4[nH]3)n3cc([C@@H](N)C(C)CC)nn3)CC2)n1 (stereo partly specified) | 91 | 49 | - | 78 | 237 | . | 216 | - | -
COc1ccc(CNCc2cc(Cl)ccc2O)cc1 | . | - | . | - | . | - | . | . | .
CC(Sc1ccc(Cl)cc1)C(=O)NNC(=O)c1ccco1 (stereo unspecified) | . | - | . | - | . | - | . | . | .
CC(=O)c1ccc(NS(=O)(=O)c2ccc(N)cc2)cc1 | - | - | 135.0 | - | - | - | - | - | -
O=C(CSC1=Nc2ccccc2C2=NC(c3ccccc3)C(=O)N12)NC1CCCCC1 (stereo unspecified) | - | - | 124 | - | - | . | - | - | -
COc1ccc(-c2csc(NC(=O)CCN3C(=O)C4CC=CCC4C3=O)n2)cc1OC (stereo unspecified) | . | - | . | - | . | - | . | . | .
Cc1cc(Cl)ccc1NC(=S)N(CCCN1CCOCC1)Cc1cccs1 | - | - | 128 | - | - | - | - | - | -
Cc1cccc(-n2c(CNC(=O)c3cccc([N+](=O)[O-])c3C)n[nH]c2=S)c1 | - | - | - | - | - | - | . | . | .
CC(Sc1nnc(-c2cccnc2)n1N)C(=O)Nc1ccc2c(c1)OCCO2 (stereo unspecified) | . | - | . | - | . | - | . | . | .
Cc1c(NC(=O)c2cccc(NC(=O)C(C)Oc3ccccc3)c2)c(=O)n(-c2ccccc2)n1C (stereo unspecified) | . | . | . | . | . | - | . | . | .
S=C1SC2(CCCCCC2)NC2=C1CCCCC2 | . | . | . | . | . | - | . | . | .
N=c1n(Cc2ccc(Cl)cc2)c2ccccc2n1CC(O)COc1ccccc1 (stereo unspecified) | - | - | - | - | 142 | - | - | - | -
O=C(CNS(=O)(=O)c1cccs1)NCc1ccc(F)cc1 | - | - | 142 | - | - | - | - | - | -
COc1ccccc1CN1CCCC(CN(CCN(C)C)C(=O)C2CCCC2)C1 (stereo unspecified) | 34.0 | - | - | - | 135.0 | - | - | - | -
CN1CCN(CCCNCc2cn(CCC#N)c3ccccc23)CC1 | 25 | - | - | - | 168 | - | - | - | -
Cc1ccc(C)n1-c1ccc(C(=O)NCc2ccncc2)cc1 | - | - | 50[inhibitor] | - | - | - | - | - | -
CC1Cc2nc(SCC(=O)NCC3CCCO3)n(Cc3ccccc3)c(=O)c2S1 (stereo unspecified) | - | - | - | - | - | - | . | . | .
CCOc1ccc(/C=C2\SC(=S)N(CCC(=O)Nc3ccccc3C(=O)O)C2=O)cc1 | - | - | - | - | - | - | . | . | .
O=C(NCCCN1CCCCC1)c1ccc2c(c1)NC(=O)c1ccccc1S2 | - | - | - | - | - | - | . | . | .
COc1ccc(OC)c(S(=O)(=O)n2nc(C)cc2C)c1 | - | - | 135.0 | - | - | - | - | - | -
Cc1ccc(/C=C/C(=O)NC2=NCCS2)cc1 | - | - | - | - | 144 | - | - | - | -
O=C(CCn1c(=S)[nH]c2ccccc2c1=O)Nc1cccc(Cl)c1 | - | - | - | - | - | - | . | . | .
CN(CC(=O)Nc1cccc2c1CCCC2)S(=O)(=O)c1ccccc1 | - | - | 80[inhibitor] | - | - | - | - | - | -
SMILES | MEKK2 mut-MEK5 | Apaf1 inhib | MEKK3 PB1 HTS | UBC13 inh | MEKK2 WT-MEK5 | Pemphigus Ab inh | MEKK2wt confirm | MEKK2mut confirm | MEKK3-MEK5 inh
CS(=O)(=O)Nc1ccc(C2=NN(S(C)(=O)=O)C(c3ccc4c(c3)OCO4)C2)cc1 (stereo unspecified) | . | - | 6.0[inhibitor] | - | . | - | - | - | -
COc1cccc(OCCOCCOc2ccc(C)cc2[N+](=O)[O-])c1 | - | - | 146 | - | - | - | - | - | -
COc1ccccc1C1CCCN1Cc1nc(-c2ccc(C)s2)oc1C (stereo unspecified) | - | - | 61[inhibitor] | - | 63[inhibitor] | - | - | - | -
Cc1c(C)[n+](=O)c(-c2ccc(Br)cc2)c(C)n1[O-] | - | - | 50[inhibitor] | - | 47[inhibitor] | - | - | - | -
CC(C)[C@H](NC(=O)c1ccco1)C(=O)OCC(=O)c1ccc(Br)s1 | . | - | . | - | . | - | . | . | .
O=C(N/N=C/c1ccc([N+](=O)[O-])cc1)c1cc(C2CC2)[nH]n1 | - | - | - | - | - | - | . | . | .
CCC(=O)Nc1ccc(Cl)c(NC(=S)NC(=O)COc2ccccc2)c1 | - | - | - | - | - | - | . | . | .
CCS(=O)(=O)Nc1cccc(C2=NN(S(=O)(=O)c3ccccc3)C(c3cccs3)C2)c1 (stereo unspecified) | 106 | - | 21[inhibitor] | - | . | - | - | - | -
O=C(N/N=C/c1ccc(OC(=O)c2ccccc2)cc1)c1cccnc1 | - | - | - | - | - | . | . | . | .
COc1ccc(N(C)C(=O)c2cn(C)c(=O)c3cc(OC)c(OC)cc23)cc1 | - | - | - | - | - | - | . | . | .
COc1ccc(NC(NC(=O)c2cccnc2)C(Cl)(Cl)Cl)cc1 (stereo unspecified) | - | - | - | - | - | . | . | . | .
COC(=O)Cc1cc(=O)[nH]c(/N=C(\N)Nc2ccccc2)n1 | - | - | - | - | - | - | . | . | .
O=C(CCNC(=O)c1ccco1)Nc1ccc(Cl)cc1F | - | - | - | - | - | - | . | . | .
O=C(O)C1Cc2[nH]cnc2C(c2ccccc2O)N1 (stereo unspecified) | - | - | 60[inhibitor] | - | - | - | - | - | -
CC(C)Oc1ccc(C2CC(=O)N(c3ccccc3)C2=O)cc1 (stereo unspecified) | - | - | - | - | - | - | . | . | .
Fc1ccc(-c2nn(-c3ccccc3)cc2CNCc2ccccc2)cc1 | - | - | - | - | 160 | . | - | - | -
CCN(CC)c1ccc(NC(=O)CN2CCN(CC(=O)Nc3ccccc3F)CC2)cc1 | - | - | 122 | - | - | - | - | - | -
Cc1ccccc1OCc1n[nH]c(=S)n1-c1cccc(Cl)c1 | 24 | - | - | - | - | - | - | - | -
COc1cc(CNCCc2ccccc2)cc(Br)c1OCC(=O)Nc1ccccc1C | - | - | - | - | 182 | - | - | - | -

Bioassay records deposited in PubChem by several laboratories.
